Measurements from ChEMBL document CHEMBL4024749, “Discovery of 3,5-Diphenyl-4-methyl-1,3-oxazolidin-2-ones as Novel, Potent, and Orally Available Δ-5 Desaturase (D5D) Inhibitors” (J Med Chem, 2017).

Key:
[1] = molecular target: Acyl-CoA (8-3)-desaturase (Rattus norvegicus, UniProt Q920R3); test: Displacement of [3H]T-3364366 from D5D in rat liver microsomal membrane preincubated for 15 mins followed by radioligand addition measured after 150 mins by TopCount microscintillation counting assay; format: cell membranes
Procedure, shortened: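 Rat liver microsome fraction (30 μg/well) preincubated 15 min with test compound at room temperature in 10 mM Tris-HCl pH 7.5, 100 mM KCl, 10 mM NaF buffer, 200 μL/well; bound ligand trapped on GF/C filters, washed 5× with ice-cold buffer, counted by scintillation. Nonspecific binding with 10 μM unlabeled T-3364366; IC50 from three-parameter logistic fit.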

[2] = molecular target: Acyl-CoA (8-3)-desaturase (Homo sapiens, UniProt O60427); test: Inhibition of D5D in human HepG2 cells assessed as [14C]AA formation from [14C]DGLA preincubated for 30 mins followed by [14C]eicosatrienoic acid addition measured after 3 hrs by TLC analysis; format: cell-based
Procedure, shortened: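 HepG2 plated at 1 × 10^5 cells/well, cultured overnight in DMEM/10% FBS, PBS-washed, then preincubated 30 min at 37 °C with compound in DMEM with penicillin/streptomycin and 0.3% BSA. 0.1 μCi [14C]eicosatrienoic acid added and cells incubated 3 h at 37 °C; lipids saponified overnight at 55 °C with NaOH, acidified, extracted with chloroform/MeOH, separated by TLC.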

[3] = Drug metabolism in human hepatocytes assessed as 5-(4-fluorophenyl)-4-hydroxy-3-(3-methoxyphenyl)oxazolidin-2-one formation by LC-MS/MS analysis; format: ADME, cell-based, Hepatocyte
Procedure, shortened: (§1)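 Human or mouse hepatocytes incubated with compound; metabolites identified by LC/MS/MS and formation ratio (%) calculated as metabolite UV peak area after incubation over parent peak area before incubation × 100, assuming equal extinction coefficients.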

[4] = Drug metabolism in human hepatocytes assessed as 3-(5-(4-fluorophenyl)-4-hydroxy-2-oxooxazolidin-3-yl)phenyl hydrogen sulfate formation by LC-MS/MS analysis; format: ADME, cell-based, Hepatocyte; procedure, shortened: as §1
[5] = Drug metabolism in mouse hepatocytes assessed as 5-(4-fluorophenyl)-3-(3-hydroxyphenyl)oxazolidin-2-one formation by LC-MS/MS analysis; format: ADME, cell-based, Hepatocyte; procedure, shortened: as §1
[6] = Drug metabolism in mouse hepatocytes assessed as 5-(4-fluorophenyl)-4-hydroxy-3-(3-methoxyphenyl)oxazolidin-2-one formation by LC-MS/MS analysis; format: ADME, cell-based, Hepatocyte; procedure, shortened: as §1
[7] = Drug metabolism in mouse hepatocytes assessed as 3-(5-(4-fluorophenyl)-4-hydroxy-2-oxooxazolidin-3-yl)phenyl hydrogen sulfate formation by LC-MS/MS analysis; format: ADME, cell-based, Hepatocyte; procedure, shortened: as §1
[8] = tested on: Liver; test: Drug metabolism in mouse liver assessed as 5-(4-fluorophenyl)-3-(3-hydroxyphenyl)oxazolidin-2-one formation at 488 mg/kg/day, po by LC-MS/MS analysis; format: ADME, organism-based; settings: in vivo
Procedure, shortened: (§2)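 Mice given compound orally as dietary admixture at 488 mg kg−1 day−1; liver concentrations of parent and metabolites determined by LC/MS/MS, metabolites quantified assuming extinction coefficient equal to parent.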

[9] = tested on: Liver; test: Drug metabolism in mouse liver assessed as 3-(5-(4-fluorophenyl)-2-oxooxazolidin-3-yl)phenyl hydrogen sulfate formation at 488 mg/kg/day, po by LC-MS/MS analysis; format: ADME, organism-based; settings: in vivo; procedure, shortened: as §2
[10] = tested on: Liver; test: Drug metabolism in mouse liver assessed as (2S,3S,4S,5R,6S)-6-(5-(4-fluorophenyl)-3-(3-methoxyphenyl)-2-oxooxazolidin-4-yloxy)-3,4,5-trihydroxytetrahydro-2H-pyran-2-carboxylic acid formation at 488 mg/kg/day, po by LC-MS/MS analysis; format: ADME, organism-based; settings: in vivo; procedure, shortened: as §2
[11] = tested on: Liver; test: Drug metabolism in mouse liver assessed as (2S,3S,4S,5R,6S)-6-(3-(5-(4-fluorophenyl)-2-oxooxazolidin-3-yl)phenoxy)-3,4,5-trihydroxytetrahydro-2H-pyran-2-carboxylic acid formation at 488 mg/kg/day, po by LC-MS/MS analysis; format: ADME, organism-based; settings: in vivo; procedure, shortened: as §2
[12] = tested on: Liver; test: Drug metabolism in mouse liver assessed as 5-(4-fluorophenyl)-4-hydroxy-3-(3-methoxyphenyl)oxazolidin-2-one formation at 488 mg/kg/day, po by LC-MS/MS analysis; format: ADME, organism-based; settings: in vivo; procedure, shortened: as §2
[13] = tested on: Liver; test: Drug metabolism in mouse liver assessed as 3-(5-(4-fluorophenyl)-4-hydroxy-2-oxooxazolidin-3-yl)phenyl hydrogen sulfate formation at 488 mg/kg/day, po by LC-MS/MS analysis; format: ADME, organism-based; settings: in vivo; procedure, shortened: as §2
[14] = Drug stability in human hepatocytes by LC-MS/MS analysis; format: ADME, cell-based, Hepatocyte
[15] = Drug stability in mouse hepatocytes by LC-MS/MS analysis; format: ADME, cell-based, Hepatocyte

Sequence of Acyl-CoA (8-3)-desaturase (Rattus norvegicus, UniProt Q920R3) (Q920R3 whole entry): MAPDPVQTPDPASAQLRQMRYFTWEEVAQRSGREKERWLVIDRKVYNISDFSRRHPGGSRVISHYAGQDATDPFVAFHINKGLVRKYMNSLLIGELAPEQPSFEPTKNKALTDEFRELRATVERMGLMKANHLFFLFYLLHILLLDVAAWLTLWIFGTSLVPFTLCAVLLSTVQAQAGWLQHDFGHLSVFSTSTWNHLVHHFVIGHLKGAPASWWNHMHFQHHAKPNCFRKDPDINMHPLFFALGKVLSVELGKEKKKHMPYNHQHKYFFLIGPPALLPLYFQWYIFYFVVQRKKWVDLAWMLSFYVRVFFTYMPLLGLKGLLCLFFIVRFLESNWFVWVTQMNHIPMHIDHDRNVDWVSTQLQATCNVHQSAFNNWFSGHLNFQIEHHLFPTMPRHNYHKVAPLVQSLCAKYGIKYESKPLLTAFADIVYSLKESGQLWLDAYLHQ
Sequence of Acyl-CoA (8-3)-desaturase (Homo sapiens, UniProt O60427) (O60427 whole entry): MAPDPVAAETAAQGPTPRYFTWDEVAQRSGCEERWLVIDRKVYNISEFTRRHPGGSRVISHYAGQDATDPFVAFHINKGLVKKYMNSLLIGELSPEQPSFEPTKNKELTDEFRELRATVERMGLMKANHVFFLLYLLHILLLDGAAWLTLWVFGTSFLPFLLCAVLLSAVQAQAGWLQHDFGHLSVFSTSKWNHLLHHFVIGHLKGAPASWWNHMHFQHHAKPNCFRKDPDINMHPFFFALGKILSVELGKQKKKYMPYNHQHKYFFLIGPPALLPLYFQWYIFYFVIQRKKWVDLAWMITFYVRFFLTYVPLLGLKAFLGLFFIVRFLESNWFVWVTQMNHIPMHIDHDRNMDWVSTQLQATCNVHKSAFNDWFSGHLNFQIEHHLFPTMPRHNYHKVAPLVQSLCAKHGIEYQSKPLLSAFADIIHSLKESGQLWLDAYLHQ

- IC50 [1]: 8.5 nM
- IC50 [2]: 4.1 nM
- Drug metabolism [3]: Metabolite_Notdetected
- Drug metabolism [4]: Metabolite_Notdetected
- Drug metabolism [5]: Metabolite_Notdetected
- Drug metabolism [6]: Metabolite_Notdetected
- Drug metabolism [7]: Metabolite_Notdetected
- Drug metabolism [8]: 0.51 to 1.21 µg/g
- Drug metabolism [9]: 4.41 to 12.9 µg/g
- Drug metabolism [10]: Metabolite_Notdetected
- Drug metabolism [11]: 0.83 to 2.5 µg/g
- Drug metabolism [12]: 0.25 to 0.65 µg/g
- Drug metabolism [13]: 0.48 to 1.78 µg/g
- Stability [14]: 22.5%
- Stability [15]: 2.3%
Structure (SMILES): COc1cccc(N2CC(c3ccc(F)cc3)OC2=O)c1 (racemic)
